Source: ChEMBL document CHEMBL4043223, “Structure-activity relationship study of small molecule inhibitors of the DEPTOR-mTOR interaction” (Bioorg Med Chem Lett, 2017)
Activity calls are given as the source filed them. No cut-off for these calls is given here.

Columns and labels:
[1] = system: RPMI-8226; assay: Cytotoxicity against human RPMI8226 cells after 48 hrs by MTT assay; assay type: functional, cell-based; details: RPMI-8226, 48 h
How it was run: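 MTT in RPMI-8226 cells: 1–2 × 10^4 cells per well in complete medium, exposed 48 h to a range of compound concentrations. MTT reduction to formazan read at 570 nm. Quadruplicate wells per group; OD given as % of DMSO-only control set at 100%. IC50 taken from the concentration series.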

[2] = system: MM1.S; assay: Cytotoxicity against human MM1S cells after 48 hrs by MTT assay; assay type: functional, cell-based
How it was run: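 MM1.S myeloma cells (DEPTOR-over-expressing) in 48 h MTT: 1–2 × 10^4 cells per well, graded compound concentrations, formazan at 570 nm. Quadruplicate wells; survival as % of DMSO control; IC50 derived from the concentration range.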

[3] = Therapeutic index, ratio of IC50 for PBL (unknown origin) to IC50 for human RPMI8226 cells
How it was run: (§1)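 Normal peripheral blood lymphocytes tested head-to-head with 8226 myeloma cells in 48 h MTT assays. […] Therapeutic index = IC50(PBL)/IC50(8226).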

[4] = biological target: DEP domain-containing mTOR-interacting protein (Homo sapiens) (UniProt Q8TB45); assay: Inhibition of mTOR binding to DEPTOR in human RPMI8226 cells assessed as increase in mTORC1-associated p70 phosphorylation at […] after 6 hrs by Western blot analysis; assay type: cell-based
[5] = system: PBL; assay: Cytotoxicity against PBL (unknown origin) after 48 hrs by MTT assay; assay type: cell-based; how it was run: as §1
[6] = system: RPMI-8226; assay: Cytotoxicity against RAPTOR knockdown human RPMI8226 cells at 0.12 to 1 uM after 48 hrs by MTT assay; assay type: functional, cell-based
How it was run: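 8226 cells infected with lentivirus carrying shRAPTOR or control shSCRAMBLE, knockdown confirmed by immunoblot. Cells then incubated with increasing compound concentrations; MTT read-out after 48 h, formazan at 570 nm, as % of DMSO control.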

[7] = biological target: DEP domain-containing mTOR-interacting protein (Homo sapiens) (UniProt Q8TB45); assay: Inhibition of mTOR binding to DEPTOR in human RPMI8226 cells at 0.5 uM treated 6 hrs followed by DEPTOR immunoprecipitation by immunoblotting analysis; assay type: cell-based
How it was run: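 Co-immunoprecipitation: 8226 cells treated 6 h with DMSO or 0.5 µM compound. DEPTOR immunoprecipitated; precipitates immunoblotted for DEPTOR and bound mTOR.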

[8] = system: RPMI-8226; assay: Induction of apoptosis in human RPMI8226 cells assessed as caspase3 activation at 0.12 to 2 uM after 48 hrs by cytofix/cytoperm staining based flow cytometry; assay type: functional, cell-based
How it was run: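 Caspase-3 flow cytometry 48 h after drug exposure of 8226 cells. 10^6 cells washed in PBS, fixed and permeabilized in cytofix/cytoperm, stained 30 min with PE-conjugated anti-active-caspase-3 (1:5 dilution). % apoptosis = drug-treated minus DMSO-control positives; mean ± SD, n = 4.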

[9] = biological target: DEP domain-containing mTOR-interacting protein (Homo sapiens) (UniProt Q8TB45); assay: Inhibition of mTOR binding to DEPTOR in human RPMI8226 cells assessed as increase in mTORC1-associated p70 phosphorylation at 1 uM after 6 hrs by Western blot analysis; assay type: cell-based
How it was run: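 8226 cells exposed 6 h to compound, DMSO in untreated controls. Lysates run on 12.5% SDS-PAGE, transferred to PVDF, probed for phospho- and total p70. Densitometric phospho/total ratio expressed as fold versus parent compound B set at 1; mean ± SD, n = 4.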

[10] = biological target: DEP domain-containing mTOR-interacting protein (Homo sapiens) (UniProt Q8TB45); assay: Inhibition of mTOR binding to DEPTOR in human RPMI8226 cells at 1 uM treated 6 hrs followed by DEPTOR immunoprecipitation by immunoblotting analysis; assay type: cell-based
How it was run: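 RPMI8226 myeloma cells exposed to compound or DMSO for 6 h; DEPTOR immunoprecipitated from cell extracts, and precipitates immunoblotted for DEPTOR and co-precipitated mTOR. Proteins resolved by 12.5% SDS-PAGE, transferred to PVDF and detected with specific antibodies.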

[11] = system: RPMI-8226; assay: Cytotoxicity against human RPMI8226 cells at 1 to 2 uM after 6 hrs by MTT assay; assay type: cell-based; details: rpmi-8226, 6 h
[12] = system: RPMI-8226; assay: Cytotoxicity against human RPMI8226 cells at 0.05 to 0.2 uM after 6 hrs by MTT assay; assay type: cell-based; details: rpmi-8226, 6 h
[13] = system: RPMI-8226; assay: Cytotoxicity against human RPMI8226 cells at 0.5 uM after 6 hrs by MTT assay; assay type: cell-based; details: rpmi-8226, 6 h

DEP domain-containing mTOR-interacting protein (Homo sapiens), sequence (Q8TB45 whole entry, the tested form may be a part): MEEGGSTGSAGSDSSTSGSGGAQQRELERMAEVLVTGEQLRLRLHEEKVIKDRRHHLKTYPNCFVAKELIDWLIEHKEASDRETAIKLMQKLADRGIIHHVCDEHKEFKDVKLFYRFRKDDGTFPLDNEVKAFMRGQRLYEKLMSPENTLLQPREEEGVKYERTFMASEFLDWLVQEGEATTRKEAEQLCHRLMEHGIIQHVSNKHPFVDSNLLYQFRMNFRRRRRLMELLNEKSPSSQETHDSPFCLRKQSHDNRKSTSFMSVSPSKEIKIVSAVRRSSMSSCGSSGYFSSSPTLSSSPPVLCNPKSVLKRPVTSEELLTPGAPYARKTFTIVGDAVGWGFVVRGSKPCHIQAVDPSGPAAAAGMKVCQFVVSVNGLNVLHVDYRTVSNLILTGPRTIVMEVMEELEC

Structure (SMILES) | IC50 [1] | IC50 [2] | also measured
NN=C(c1ccccc1)c1ccccc1 | > 5000 nM | > 5000 nM | –
Fc1ccc(NN=C2C(Cl)=C(Cl)C(Cl)=C2Cl)cc1 | 600 to 700 nM | 1300 nM | Ratio IC50 [3]: 33; inhibition [4]: Active; IC50 [5]: 20000 nM; Activity [6]: inactive; inhibition [7]: Active; Activity [8]: Active; inhibition [9]: Active
NN=C1c2ccccc2-c2ccccc21 | > 5000 nM | – | –
ClC1=C(Cl)C(Cl)=C(Cl)C1=NNc1ccccc1 | 600 to 700 nM | 2000 nM | –
Fc1ccccc1NN=C1C(Cl)=C(Cl)C(Cl)=C1Cl | > 3000 nM | > 3000 nM | –
ClC1=C(Cl)C(Cl)=C(Cl)C1=NNC1CCCCC1 | 3000 to 5000 nM | > 3000 nM | –
ClC1=C(Cl)C(Cl)=C(Cl)C1=NNc1cc(Cl)cc(Cl)c1 | 800 nM | 2000 nM | –
ON=C1C(Cl)=C(Cl)C(Cl)=C1Cl | > 5000 nM | – | –
Cc1cccc(NN=C2C(Cl)=C(Cl)C(Cl)=C2Cl)c1 | 2000 nM | > 3000 nM | –
CC(C)(C)NN=C1C(Cl)=C(Cl)C(Cl)=C1Cl | 3000 to 5000 nM | > 3000 nM | –
NN=C1C(Cl)=C(Cl)C(Cl)=C1Cl | 1300 to 1500 nM | 3000 nM | Ratio IC50 [3]: 14.3; inhibition [10]: Active; IC50 [5]: 20000 nM; inhibition [7]: inactive; Activity [8]: Active; inhibition [9]: Active
C#CCOC(=O)NN=C1C(Cl)=C(Cl)C(Cl)=C1Cl | 800 nM | – | –
O=C(c1ccccc1)N(N=C1C(Cl)=C(Cl)C(Cl)=C1Cl)C(=O)c1ccccc1 | 800 nM | 2000 nM | –
O=C(NN=C1C(Cl)=C(Cl)C(Cl)=C1Cl)c1ccccc1 | 600 nM | 800 nM | Activity [11]: Toxic; Activity [12]: Non-Toxic; Activity [13]: Toxic
Fc1cccc(NN=C2c3ccccc3-c3ccccc32)c1 | > 5000 nM | > 5000 nM | –
